Source: ChEMBL document CHEMBL1153612, “Synthesis and antitumor activity of novel dithiocarbamate substituted chromones” (Eur J Med Chem, 2009)

How the values were obtained:
Format in all cases: functional, cell-based
[1] = test system: HeLa; experiment: Antiproliferative activity against human HeLa cells after 72 hrs by MTT assay
Summary of the method: (§1)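 Cells seeded at 8000 per well in 96-well plates, exposed to compound for 72 h. MTT added at 0.5 mg/mL final and incubated 4 h. Formazan dissolved in DMSO, absorbance read at 570 nm. IC50 is the concentration giving 50% reduction in cell growth, reported as the mean of three repeated experiments.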

[2] = test system: SW480; experiment: Antiproliferative activity against human SW480 cells after 72 hrs by MTT assay; settings: SW480, 72 h; summary of the method: as §1
[3] = test system: MCF7; experiment: Antiproliferative activity against human MCF7 cells after 72 hrs by MTT assay; settings: MCF7, 72 h; summary of the method: as §1
[4] = test system: HEp-2; experiment: Antiproliferative activity against human Hep2 cells after 72 hrs by MTT assay; settings: HEp-2, 72 h; summary of the method: as §1
[5] = Antiproliferative activity against human MDA-MB-435S cells after 72 hrs by MTT assay; summary of the method: as §1
[6] = Antiproliferative activity against human LM7 cells after 72 hrs by MTT assay; settings: LM7, 72 h; summary of the method: as §1

Work on `O=c1c(CSC(=S)N2CCCCC2)coc2ccccc12` yielded an IC50 [1] of 2.3 µM, an IC50 [2] of 1.2 µM and an IC50 [3] of 1.7 µM. The IC50 [4] was 0.39 µM, the IC50 [5] was 0.47 µM and the IC50 [6] was 4.6 µM.
`COc1ccc2c(=O)c(CSC(=S)N3CCCC3)coc2c1` showed an IC50 [1] of 12.1 µM, an IC50 [2] of 4.8 µM and an IC50 [3] of 34.1 µM. For the same compound, the IC50 [4] was 3.1 µM, the IC50 [5] was 1.8 µM and the IC50 [6] was 6 µM.
In the case of `COc1ccc2c(=O)cc(CSC(=S)N(C(C)C)C(C)C)oc2c1`, the IC50 [1] is reported as > 25 µM, the IC50 [2] is reported as 7.2 µM and the IC50 [3] is reported as > 25 µM. The IC50 [4] was 7.6 µM, the IC50 [5] was 22.1 µM and the IC50 [6] was 19.1 µM.
With `Cc1ccc2occ(CSC(=S)N(C(C)C)C(C)C)c(=O)c2c1` the IC50 [1] was 1.4 µM, the IC50 [2] was > 25 µM and the IC50 [3] was 6.6 µM. For the same compound, the IC50 [4] was 0.7 µM, the IC50 [5] was 0.24 µM and the IC50 [6] was 6.3 µM.
`O=c1cc(CSC(=S)N2CCOCC2)oc2ccccc12` gave an IC50 [1] of 35.6 µM, an IC50 [2] of 24.4 µM and an IC50 [3] of 21 µM. For the same compound, the IC50 [4] was > 25 µM, the IC50 [5] was 22.2 µM and the IC50 [6] was 25.2 µM.
In the case of `O=c1c(CSC(=S)N2CCOCC2)coc2ccc(Cl)cc12`, the IC50 [1] is reported as 2 µM, the IC50 [2] is reported as 6.2 µM and the IC50 [3] is reported as 8.1 µM. For the same compound, the IC50 [4] was 0.9 µM, the IC50 [5] was 0.6 µM and the IC50 [6] was 6.2 µM.
Work on `O=c1c(CSC(=S)N2CCOCC2)coc2ccccc12` yielded an IC50 [2] of 5.9 µM, an IC50 [3] of 4 µM and an IC50 [4] of 4.4 µM. It also gave an IC50 [5] of 3.9 µM and an IC50 [6] of 12 µM.
In the case of `Cc1ccc2occ(CSC(=S)N3CCCCC3)c(=O)c2c1`, the IC50 [1] is reported as > 25 µM, the IC50 [2] is reported as > 25 µM and the IC50 [3] is reported as 0.8 µM. For the same compound, the IC50 [4] was 0.9 µM, the IC50 [5] was 1.7 µM and the IC50 [6] was 5.1 µM.
In the case of `O=c1c(CSC(=S)N2CCN(Cc3ccccc3)CC2)coc2ccccc12`, the IC50 [1] is reported as 7.9 µM, the IC50 [2] is reported as 4.5 µM and the IC50 [3] is reported as 9.6 µM. For the same compound, the IC50 [4] was 2.9 µM, the IC50 [5] was 4.4 µM and the IC50 [6] was 19.1 µM.
For `CCOC(=O)c1cc(=O)c2cc(CSC(=S)N(C(C)C)C(C)C)ccc2o1`, the IC50 [1] was > 25 µM, the IC50 [2] was > 25 µM and the IC50 [3] was > 25 µM. The IC50 [4] was 15.9 µM, the IC50 [5] was 8.1 µM and the IC50 [6] was > 25 µM.
In the case of `CC(C)N(C(=S)SCc1cc(=O)c2ccccc2o1)C(C)C`, the IC50 [2] is reported as > 40 µM, the IC50 [3] is reported as 31.7 µM and the IC50 [4] is reported as 13.6 µM. The IC50 [5] was > 40 µM and the IC50 [6] was > 25 µM.
With `COc1ccc2c(=O)cc(CSC(=S)N3CCOCC3)oc2c1` the IC50 [1] was > 25 µM, the IC50 [2] was 3.1 µM and the IC50 [3] was > 25 µM. It also gave an IC50 [4] of 3 µM, an IC50 [5] of 3.4 µM and an IC50 [6] of 11 µM.
With `O=c1cc(CSC(=S)N2CCCCC2)oc2ccccc12` the IC50 [1] was > 25 µM, the IC50 [2] was 13.7 µM and the IC50 [3] was > 25 µM. For the same compound, the IC50 [4] was 12 µM, the IC50 [5] was > 25 µM and the IC50 [6] was > 25 µM.
For `O=c1cc(CSC(=S)N2CCCC2)oc2ccc(Cl)cc12`, the IC50 [1] was > 40 µM, the IC50 [2] was > 25 µM and the IC50 [3] was > 25 µM. For the same compound, the IC50 [4] was > 40 µM, the IC50 [5] was > 25 µM and the IC50 [6] was > 25 µM.
With `CC(C)N(C(=S)SCc1cc(=O)c2cc(Cl)ccc2o1)C(C)C` the IC50 [1] was > 30 µM, the IC50 [2] was > 25 µM and the IC50 [3] was > 25 µM. The IC50 [4] was 22.7 µM, the IC50 [5] was > 25 µM and the IC50 [6] was > 30 µM.
For `CCOC(=O)c1cc(=O)c2cc(CSC(=S)N3CCCCC3)ccc2o1`, the IC50 [1] was 5.8 µM, the IC50 [2] was > 25 µM and the IC50 [3] was 21.9 µM. The IC50 [4] was 3.4 µM, the IC50 [5] was 2.9 µM and the IC50 [6] was 16.9 µM.
In the case of `O=c1cc(CSC(=S)N2CCCCC2)oc2ccc(Cl)cc12`, the IC50 [1] is reported as > 25 µM, the IC50 [2] is reported as 2.5 µM and the IC50 [3] is reported as > 25 µM. For the same compound, the IC50 [4] was 1.6 µM, the IC50 [5] was 3 µM and the IC50 [6] was 13.8 µM.
In the case of `CCOC(=O)c1cc(=O)c2cc(CSC(=S)N(C)c3ccccc3)ccc2o1`, the IC50 [1] is reported as 18.1 µM, the IC50 [2] is reported as > 25 µM and the IC50 [3] is reported as > 25 µM. For the same compound, the IC50 [5] was 13.5 µM and the IC50 [6] was > 25 µM.
With `CC(C)N(C(=S)SCc1coc2ccc(Cl)cc2c1=O)C(C)C` the IC50 [1] was > 25 µM, the IC50 [2] was > 25 µM and the IC50 [4] was 4.2 µM. For the same compound, the IC50 [5] was > 25 µM and the IC50 [6] was > 25 µM.
`O=c1c(Cl)c(CSC(=S)N2CCOCC2)oc2ccccc12` showed an IC50 [1] of 4.5 µM, an IC50 [2] of 1.8 µM and an IC50 [3] of 11.1 µM. The IC50 [4] was 9 µM, the IC50 [5] was 4.1 µM and the IC50 [6] was 19.2 µM.
For `COc1ccc2c(=O)c(CSC(=S)N(C(C)C)C(C)C)coc2c1`, the IC50 [1] was 5.4 µM, the IC50 [2] was 4.8 µM and the IC50 [3] was > 40 µM. For the same compound, the IC50 [4] was 8.9 µM, the IC50 [5] was 1.8 µM and the IC50 [6] was 4.7 µM.
In the case of `O=c1cc(CSC(=S)N2CCOCC2)oc2ccc(Cl)cc12`, the IC50 [1] is reported as 33.3 µM, the IC50 [2] is reported as > 25 µM and the IC50 [3] is reported as > 25 µM. The IC50 [4] was 20.6 µM, the IC50 [5] was > 25 µM and the IC50 [6] was > 25 µM.
In the case of `CC(C)N(C(=S)SCc1oc2ccccc2c(=O)c1Cl)C(C)C`, the IC50 [1] is reported as > 40 µM, the IC50 [2] is reported as 18.1 µM and the IC50 [3] is reported as > 40 µM. The IC50 [4] was 20 µM, the IC50 [5] was 23.6 µM and the IC50 [6] was > 40 µM.
For `CCN(CC)C(=S)SCc1cc(=O)c2cc(Cl)ccc2o1`, the IC50 [1] was 8.7 µM, the IC50 [2] was > 25 µM and the IC50 [3] was > 25 µM. It also gave an IC50 [4] of 8.8 µM, an IC50 [5] of 23.5 µM and an IC50 [6] of 8.8 µM.
In the case of `O=c1cc(CSC(=S)N2CCN(c3ccccc3)CC2)oc2ccc(Cl)cc12`, the IC50 [1] is reported as 25.9 µM, the IC50 [2] is reported as 21.2 µM and the IC50 [3] is reported as > 25 µM. It also gave an IC50 [4] of 15.9 µM, an IC50 [5] of 18.6 µM and an IC50 [6] of 15.9 µM.
For `O=c1c(CSC(=S)N2CCN(c3ccccc3)CC2)coc2ccccc12`, the IC50 [1] was 7.1 µM, the IC50 [2] was 5.2 µM and the IC50 [3] was > 30 µM. The IC50 [4] was 16.7 µM, the IC50 [5] was 9.7 µM and the IC50 [6] was 2.9 µM.
For `O=c1c(CSC(=S)N2CCCC2)coc2ccc(Cl)cc12`, the IC50 [1] was 1.3 µM, the IC50 [2] was 7.8 µM and the IC50 [3] was 0.6 µM. The IC50 [4] was 2.1 µM, the IC50 [5] was 6.4 µM and the IC50 [6] was 2.6 µM.
For `CC(C)N(C(=S)SCc1coc2ccccc2c1=O)C(C)C`, the IC50 [1] was > 30 µM, the IC50 [2] was 6.8 µM and the IC50 [3] was > 30 µM. For the same compound, the IC50 [4] was 3 µM, the IC50 [5] was 7.9 µM and the IC50 [6] was 21.9 µM.
With `O=c1c(CSC(=S)N2CCN(C(c3ccc(F)cc3)c3ccc(F)cc3)CC2)coc2ccccc12` the IC50 [1] was > 25 µM, the IC50 [2] was > 40 µM and the IC50 [3] was > 30 µM. The IC50 [4] was 9.6 µM, the IC50 [5] was > 40 µM and the IC50 [6] was > 25 µM.
With `O=c1c(SC(=S)N2CCCCC2)coc2ccccc12` the IC50 [1] was 9 µM, the IC50 [2] was 16.3 µM and the IC50 [4] was 5.8 µM. The IC50 [5] was 17.4 µM and the IC50 [6] was 7.8 µM.
In the case of `O=c1c(SC(=S)N2CCCC2)coc2ccc(Cl)cc12`, the IC50 [1] is reported as 16.3 µM, the IC50 [2] is reported as > 25 µM and the IC50 [3] is reported as > 25 µM. For the same compound, the IC50 [4] was 26 µM, the IC50 [5] was 24 µM and the IC50 [6] was 24.6 µM.
In the case of `Cc1ccc2occ(CSC(=S)N3CCOCC3)c(=O)c2c1`, the IC50 [1] is reported as 6.1 µM, the IC50 [2] is reported as 3.8 µM and the IC50 [3] is reported as 20.7 µM. It also gave an IC50 [4] of 4 µM, an IC50 [5] of 5.5 µM and an IC50 [6] of 14.3 µM.
Compound `O=c1c(Cl)c(CSC(=S)N2CCCC2)oc2ccccc12` has an IC50 [1] of 0.7 µM, an IC50 [2] of 1.4 µM and an IC50 [3] of 2.3 µM. It also gave an IC50 [4] of 0.6 µM, an IC50 [5] of 1.8 µM and an IC50 [6] of 1.9 µM.
Work on `O=c1cc(CSC(=S)N2CCCC2)oc2ccccc12` yielded an IC50 [1] of 23.1 µM, an IC50 [2] of 23.4 µM and an IC50 [3] of 35.8 µM. For the same compound, the IC50 [4] was 9.1 µM, the IC50 [5] was > 30 µM and the IC50 [6] was 40 µM.
In the case of `O=c1c(SC(=S)N2CCCC2)coc2ccccc12`, the IC50 [1] is reported as 3.8 µM, the IC50 [2] is reported as > 25 µM and the IC50 [3] is reported as 12.2 µM. For the same compound, the IC50 [4] was 7.4 µM and the IC50 [5] was 1.9 µM.
`CN1CCN(C(=S)SCc2coc3ccccc3c2=O)CC1` showed an IC50 [1] of 5.9 µM, an IC50 [3] of 22.9 µM and an IC50 [4] of 2.4 µM. For the same compound, the IC50 [5] was 2.2 µM and the IC50 [6] was 17.6 µM.
